In ChEMBL document CHEMBL3784986, “Discovery and Characterization of Biased Allosteric Agonists of the Chemokine Receptor CXCR3” (J Med Chem, 2016):
Active and inactive are the calls of the source. The rule behind the calls is not given here.

Legend:
[1] = target: T1, C-X-C chemokine receptor type 3 (Homo sapiens) (UniProt P49682); assay: Positive allosteric modulation of ProLink1-tagged wild type CXCR3 (unknown origin) expressed in HEK293T cells assessed as beta-arrestin-2 recruitment at 10 uM incubated for 4 hrs by chemiluminescence-based microplate reader method; type: cell-based; conditions: HEK-293T
T1 sequence (whole entry): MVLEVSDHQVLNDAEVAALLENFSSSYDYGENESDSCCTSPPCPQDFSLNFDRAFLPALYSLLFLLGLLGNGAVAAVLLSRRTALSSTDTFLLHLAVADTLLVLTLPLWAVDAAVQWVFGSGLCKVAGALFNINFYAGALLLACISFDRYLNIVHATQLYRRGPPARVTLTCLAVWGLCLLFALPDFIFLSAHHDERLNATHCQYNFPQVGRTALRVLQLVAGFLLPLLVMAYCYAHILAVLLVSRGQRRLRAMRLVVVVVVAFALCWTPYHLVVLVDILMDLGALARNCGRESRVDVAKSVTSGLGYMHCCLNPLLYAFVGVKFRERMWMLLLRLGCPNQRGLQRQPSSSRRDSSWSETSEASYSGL
Summary of the method: (§1)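 HEK293 cells stably expressing β-gal enzyme acceptor, transiently transfected with PK1- or PK2-tagged wild-type CXCR3, 2000 cells/well, grown overnight at 37 °C. Compounds or CXCL11 in PBS pH 7.4 with 0.20% BSA added for 4 h. Detection mix 60 min at room temperature, then chemiluminescence read. Efficacy expressed as % of CXCL11 effect. Two to three experiments in triplicate.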

[2] = target: T1, C-X-C chemokine receptor type 3 (Homo sapiens); assay: Positive allosteric modulation of human CXCR3 expressed in HEK293T cell membranes after 30 mins by [35S]GTPgammaS incorporation assay relative to CXCL11; type: functional; conditions: HEK-293T
Summary of the method: (§2)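 Membranes from HEK293 cells stably expressing CXCR3 (30 µg/mL protein) in 20 mM HEPES, 10 mM MgCl2, 100 mM NaCl, 100 mg/L saponin, pH 7.4. Compound plus 1 µM GDP preincubated 30 min at 37 °C, then 0.10 nM [35S]GTPγS added for 30 min at 37 °C. Filtered on GF/B and counted. Efficacy expressed as % of CXCL11. Three experiments in triplicate, pEC50 by nonlinear regression.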

[3] = target: T1, C-X-C chemokine receptor type 3 (Homo sapiens); assay: Positive allosteric modulation of CXCR3 (unknown origin) expressed in HEK293 cells assessed as induction of cell migration at 100 nM after 5 hrs by transwell migration assay relative to control; type: cell-based
Summary of the method: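 HEK293 cells transiently transfected with CXCR3 by calcium phosphate, used 48 h later, serum-starved. Compound placed in lower (source) chamber in 0.2% serum DMEM. Cells (1 × 10^5/well) in upper chamber, 5 h migration at 37 °C. Crystal-violet-stained migrated cells counted in 5 predefined areas and compared with buffer control.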

[4] = target: T1, C-X-C chemokine receptor type 3 (Homo sapiens); assay: Inhibition of CXCL11-mediated activation of human CXCR3 expressed in HEK cells; type: cell-based; conditions: HEK293
[5] = Cytotoxicity against HEK293T cells expressing CXCR3 at 10 uM incubated overnight by ApoTox-Glo Triplex assay; type: cell-based; conditions: human, hek-293t
Summary of the method: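 10,000 HEK293T cells stably expressing CXCR3 incubated overnight with compound at 10 µM. ApoTox-Glo triplex. Viability read by fluorescence at 400Ex/505Em (GF-AFC) and cytotoxicity at 485Ex/520Em (bis-AAF-R110), each after a 30 min reagent step. Caspase-3/7 luminescence then read after a further 30 min.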

[6] = target: T1, C-X-C chemokine receptor type 3 (Homo sapiens); assay: Induction of C-terminal eGFP-tagged CXCR3 (unknown origin) internalization expressed in HEK293T cells at 1 to 10 uM after 60 mins by scanning laser confocal microscopy; type: cell-based; conditions: HEK-293T
Summary of the method: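 HEK293T cells transiently transfected with C-terminally eGFP-tagged CXCR3, moved to poly-L-lysine coverslips at 24 h. Two days post-transfection, treated 60 min at 37 °C with compound (10 µM and 1 µM) or 100 nM CXCL11. Fixed in 4% paraformaldehyde and imaged by confocal laser scanning microscopy.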

[7] = target: T1, C-X-C chemokine receptor type 3 (Homo sapiens); assay: Positive allosteric modulation of ProLink1-tagged wild type CXCR3 (unknown origin) expressed in HEK293T cells assessed as beta-arrestin-2 recruitment incubated for 4 hrs by chemiluminescence-based microplate reader method; type: cell-based; conditions: HEK-293T; summary of the method: as §1
[8] = target: T1, C-X-C chemokine receptor type 3 (Homo sapiens); assay: Inhibition of CXCL10-mediated activation of human CXCR3 expressed in HEK cells; type: cell-based; conditions: HEK293
[9] = target: T1, C-X-C chemokine receptor type 3 (Homo sapiens); assay: Positive allosteric modulation of ProLink1-tagged wild type CXCR3 (unknown origin) expressed in HEK293T cells assessed as beta-arrestin-2 recruitment incubated for 4 hrs by chemiluminescence-based microplate reader method relative to CXCL11; type: cell-based; conditions: HEK-293T; summary of the method: as §1
[10] = target: T1, C-X-C chemokine receptor type 3 (Homo sapiens); assay: Displacement of [125I]CXCL11 from human CXCR3 isoform 1 expressed in African green monkey COS7 cells after 3 hrs by liquid scintillation counting method; type: cell-based; conditions: COS-7
Summary of the method: (§3)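 Cells washed in 50 mM HEPES/5 g/L BSA and chilled 15 min at 4 °C. Ligands added, then 10-15 pM [125I]CXCL11 (Chloramine-T labelled, HPLC-purified). Incubation 3 h at 4 °C, washes, bound radioactivity read by liquid scintillation.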

[11] = target: T1, C-X-C chemokine receptor type 3 (Homo sapiens); assay: Displacement of [125I]CXCL11 from human CXCR3 isoform 1 expressed in African green monkey COS7 cells at 1 uM after 3 hrs by liquid scintillation counting method; type: cell-based; conditions: COS-7; summary of the method: as §3
[12] = target: T1, C-X-C chemokine receptor type 3 (Homo sapiens); assay: Antagonist activity at CXCR3 (unknown origin) expressed in HEK293 cells assessed as inhibition of CXCL11-mediated cell migration after 5 hrs by transwell migration assay; type: cell-based
Summary of the method: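 CXCR3-transfected HEK293 cells (calcium phosphate, used 48 h post-transfection), serum-starved, pre-incubated 15 min with compound. Compound present in both upper chamber (1 × 10^5 cells/well, 0.2% serum DMEM) and lower chamber containing CXCL11. Migration 5 h at 37 °C. Migrated cells fixed in 3.7% formaldehyde, stained with crystal violet, counted in 5 predefined areas.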

[13] = target: T1, C-X-C chemokine receptor type 3 (Homo sapiens); assay: Induction of FLAG-tagged CXCR3 (unknown origin) internalization expressed in HEK293T cells at 10 uM after 60 mins by ELISA; type: cell-based; conditions: HEK-293T
Summary of the method: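 FLAG-CXCR3-transfected HEK293T cells replated on poly-D-lysine. At 48 h, serum-free DMEM with compound (10 µM) or CXCL11 (100 nM) for 1 h at 37 °C. Cells fixed in 4% formaldehyde. Surface receptor detected with anti-FLAG antibody and peroxidase-conjugated anti-mouse IgG, o-phenylenediamine substrate, stopped with 1M H2SO4, absorbance at 492 nm.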

[14] = target: T1, C-X-C chemokine receptor type 3 (Homo sapiens); assay: Effect on CXCL11-induced beta-arrestin-2 recruitment to wild type CXCR3 (unknown origin) expressed in HEK293T cells at 10 to 1000 nM incubated for 4 hrs by chemiluminescence-based microplate reader method; type: cell-based; conditions: HEK-293T
[15] = target: T1, C-X-C chemokine receptor type 3 (Homo sapiens); assay: Positive allosteric modulation of ProLink2-tagged wild type CXCR3 (unknown origin) expressed in HEK293T cells assessed as beta-arrestin-2 recruitment incubated for 4 hrs by chemiluminescence-based microplate reader method relative to CXCL11; type: cell-based; conditions: HEK-293T; summary of the method: as §1
[16] = target: T1, C-X-C chemokine receptor type 3 (Homo sapiens); assay: Positive allosteric modulation of human CXCR3 expressed in HEK293T cell membranes after 30 mins by [35S]GTPgammaS incorporation assay; type: functional; conditions: HEK-293T; summary of the method: as §2

Activity [1] [%]	Efficacy [2]	fold change (FC) [3]	inhibition [4]	Activity [6]	pEC50 [7]	inhibition [8]	Efficacy [9]	inhibition [10]	inhibition [11]	inhibition [12]	Activity [13]	Activity [14]	Efficacy [15] [%]	pEC50 [16]	Structure (SMILES)	Activity [5]
70	47%	–	–	–	–	–	–	–	–	–	–	–	–	–	CC(C)(C)OC(=O)NCCCC[C@H](NC(=O)[C@@H]1Cc2ccccc2CN1C(=O)CCC(=O)c1ccccc1)C(=O)NCC(c1ccccc1)c1ccccc1	–
–	50%	0.25	inactive	inactive	inactive	inactive	inactive	inactive	inactive	inactive	–	–	–	–	COc1ccc(C(=O)CCC(=O)N2Cc3ccccc3C[C@H]2C(=O)NCCCC[C@H](NC(=O)OC(C)(C)C)C(=O)NCC(c2ccccc2)c2ccccc2)cc1	Non-toxic
–	inactive	0.25	inactive	Active	–	inactive	30%	inactive	inactive	inactive	Active	inactive	66	inactive	CC(C)(C)OC(=O)N[C@@H](CCCCNC(=O)[C@@H]1Cc2ccccc2CN1C(=O)CCC(=O)c1ccccc1)C(=O)NCC(c1ccccc1)c1ccccc1	Non-toxic
